# Measured values published in ChEMBL document CHEMBL5154854, “Identification of a Vitamin-D Receptor Antagonist, MeTC7, which Inhibits the Growth of Xenograft and Transgenic Tumors In Vivo” (J Med Chem, 2022).
# Activity calls are given as the source filed them. No cut-off for these calls is given here.
# Legend:
# SH-SY5Y = assay: Cytotoxicity against human SH-SY5Y cells assessed as reduction in cell viability incubated for 48 hrs by MTS assay; type: functional, cell-based; conditions: dose 0.1-10 µM, DDE = dose-dependent effect
# How it was run: (§1)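 Neuroblastoma lines seeded 5,000 cells/well, attached overnight, treated 48 h in complete medium (DMSO ≤0.2%); MTS reagent 1:10 in fresh RPMI 2–4 h, absorbance 490 nm.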
# SK-N-AS = assay: Cytotoxicity against human SK-N-AS cells assessed as reduction in cell viability incubated for 48 hrs by MTS assay; type: functional, cell-based; conditions: dose 0.1-10 µM, DDE = dose-dependent effect; how it was run: as §1
# [1] = Toxicity in TH-MYCN +/+ transgenic neuroblastoma 129x1/SvJ.Tg (TH-MYCN)41Waw/Nci mouse model assessed as effect on macrophage population at 10 mg/kg, ip qd by flow cytometry; type: organism-based; conditions: in vivo
# How it was run: (§2)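 Immune cells isolated from TH-MYCN tumor-bearing mice treated with vehicle or compound; CD45+, CD4+, CD8+, macrophage, patrolling monocyte/DC and CD11b+ populations quantified by flow cytometry with characterized markers.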
# Tumor cell line [2] = assay: Cytotoxicity against tumor cells in TH-MYCN +/+ transgenic neuroblastoma 129x1/SvJ.Tg (TH-MYCN)41Waw/Nci mouse model assessed as reduction in viability of tumor spheres measured after 3 days by light microscopy; type: functional, cell-based; conditions: dose 1-4 µM, time 3.0 day, DDE = dose-dependent effect
# How it was run: (§3)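 Tumor cells mechanically dissociated from tumors of three homozygous TH-MYCN mice, grown as spheres in RPMI1640 with 20% FBS, 2-mercaptoethanol, pyruvate and NEAA; treated 3 days; viability by MTS; spheres imaged by light microscopy.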
# [3] = Toxicity in TH-MYCN +/+ transgenic neuroblastoma 129x1/SvJ.Tg (TH-MYCN)41Waw/Nci mouse model assessed as effect on patrolling monocytes/DC+ cells population at 10 mg/kg, ip qd by flow cytometry; type: organism-based; conditions: in vivo; how it was run: as §2
# [4] = biological target: T1, Vitamin D3 receptor (Homo sapiens) (UniProt P11473); assay: Antagonist activity at VDR LBD (unknown origin) transfected in HEK-293T cells assessed as inhibition of 1,25(OH)2D3-induced receptor transactivation incubated for 16 hrs by Bright-Glo luciferase assay; type: cell-based; conditions: filed as antagonist
# T1 sequence (whole entry): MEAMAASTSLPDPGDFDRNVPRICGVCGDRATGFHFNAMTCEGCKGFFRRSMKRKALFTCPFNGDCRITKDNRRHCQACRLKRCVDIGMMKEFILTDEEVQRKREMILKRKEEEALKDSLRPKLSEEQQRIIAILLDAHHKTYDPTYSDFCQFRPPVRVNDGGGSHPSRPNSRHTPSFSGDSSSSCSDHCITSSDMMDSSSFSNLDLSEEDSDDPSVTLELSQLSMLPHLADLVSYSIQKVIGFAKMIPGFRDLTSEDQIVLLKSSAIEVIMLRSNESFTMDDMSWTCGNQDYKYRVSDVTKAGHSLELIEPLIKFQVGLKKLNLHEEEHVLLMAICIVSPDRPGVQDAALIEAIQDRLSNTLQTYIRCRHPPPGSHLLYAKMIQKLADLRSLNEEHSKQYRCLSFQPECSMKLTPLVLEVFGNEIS
# How it was run: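 HEK293T on matrigel, lipid-transfected with VDR-CMV plasmid and CYP24A1-luciferase reporter; after 16 h, replated at 15,000 cells/well, compound added 4 h later together with 10 nM 1,25(OH)2D3; 16 h at 37 °C, 5% CO2; luminescence read. At least two independent experiments in quadruplicate; nonlinear regression, variable slope.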
# BE(2)-C [5] = assay: Cytotoxicity against human BE2C cells assessed as reduction in cell viability incubated for 48 hrs by MTS assay; type: functional, cell-based; conditions: dose 0.1-10 µM, DDE = dose-dependent effect; how it was run: as §1
# D283 Med [6] = assay: Anti-tumor activity against human D283 Med cells xenografted in NSG mouse assessed as reduction in tumor size at 10 mg/kg, ip measured on day 12; type: functional, organism-based; conditions: time 12.0 day
# How it was run: (§4)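 NSG mice implanted subcutaneously with 1 million D283, PANC-1 or BXPC-3 cells in matrigel/DMEM 1:1; once palpable, 10 mg/kg IP M–F vs vehicle; volume (length × width2)[…], % change; endpoint 2000 mm3; tumors excised and weighed; unpaired t-test.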
# [7] = Toxicity in NSG mouse xenografted with human ES2 cells assessed as body weight change at 10 mg/kg, ip measured upto 30 days; type: organism-based; conditions: in vivo, 720 h, time < 30 day
# HEK-293T = assay: Cytotoxicity against HEK-293T cells assessed as inhibition of cell proliferation upto 100 uM incubated for 18 hrs by MTS assay; type: toxicity, cell-based; conditions: human
# Mus musculus [8] = assay: Anti-tumor activity against TH-MYCN +/+ transgenic neuroblastoma 129x1/SvJ.Tg (TH-MYCN)41Waw/Nci mouse model assessed as reduction in tumor growth at 10 mg/kg, ip measured upto 7 days by ultrasound imaging analysis; type: functional, organism-based; conditions: time <= 7.0 day
# How it was run: (§5)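 Homozygous TH-MYCN+/+ mice (129×1/SvJ background, genotyped) with spontaneous neuroblastoma dosed IP, vehicle n = 7, 10 mg/kg n = 8, six treatments; a 100 mg/kg group got three. Tumor burden by abdominal ultrasound under 1–3% isoflurane; tumors excised and weighed at end; groups compared by t-test.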
# SK-OV-3 = assay: Cytotoxicity against human SK-OV-3 cells assessed as reduction in cell viability incubated for 24 hrs by MTS assay; type: functional, cell-based; conditions: dose 0.25-1.25 µM, DDE = dose-dependent effect
# How it was run: (§6)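 Ovarian lines seeded 5,000 cells/well, attached overnight, treated 24 h in complete medium (DMSO ≤0.2%); MTS reagent 1:10 in fresh RPMI 2–4 h, absorbance 490 nm; triplicate, % of DMSO-treated cells.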
# Mus musculus [9] = assay: Anti-tumor activity against tumor cells in TH-MYCN +/+ neuroblastoma 129x1/SvJ.Tg (TH-MYCN)41Waw/Nci mouse model assessed as reduction in tumor weight at 10 mg/kg, ip measured on day 7 by ultrasound imaging analysis; type: functional, organism-based; conditions: time 7.0 day; how it was run: as §5
# D283 Med [10] = assay: Anti-tumor activity against human D283 Med cells xenografted in NSG mouse assessed as reduction in tumor volume at 10 mg/kg, ip measured on day 12; type: functional, organism-based; conditions: time 12.0 day; how it was run: as §4
# [11] = biological target: T1, Vitamin D3 receptor (Homo sapiens); assay: Antagonist activity at VDR in human 2008 cells assessed as suppression of importin-4 expression at 250 nM incubated for 12 to 18 hrs by western blot analysis relative to control; type: cell-based; conditions: filed as antagonist, time 12-18 hrs
# How it was run: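 2008 ovarian cancer cells exposed 250 nM, 18 h; immunoblot with loading control (GAPDH for RXR-α, α-tubulin for Importin-4); band densitometry normalized to loading control.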
# Tumor cell line [12] = assay: Cytotoxicity against tumor cells in TH-MYCN +/+ transgenic neuroblastoma 129x1/SvJ.Tg (TH-MYCN)41Waw/Nci mouse model assessed as reduction in cell viability at 0.1 to 10 uM measured after 3 days by MTS assay; type: functional, cell-based; conditions: dose 0.1-10 µM, time 3.0 day; how it was run: as §3
# IGROV-1 = assay: Cytotoxicity against human IGROV-1 cells assessed as reduction in cell viability incubated for 24 hrs by MTS assay; type: functional, cell-based; conditions: dose 0.25-1.25 µM, DDE = dose-dependent effect; how it was run: as §6
# [13] = Downregulation of VDR expression in human BE2C cells at 1 uM incubated for 24 hrs by western blot analysis relative to control; type: functional, BE(2)-C
# How it was run: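 BE(2)-C neuroblastoma cells were treated for 24 h and immunoblotted for VDR, with β-actin or α-tubulin as loading control. Band intensities are reported as normalized densitometry.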
# BE(2)-C [14] = assay: Anti-tumor activity against human BE2C cells xenografted in NSG mouse assessed as reduction in tumor volume at 10 mg/kg, ip measured for 5 to 8 days; type: functional, organism-based; conditions: time 5-8 day
# How it was run: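 NSG mice, 6–8 weeks, injected subcutaneously in right flank with ES2 (250,000) or SH-SY5Y/BE(2)C (1 million) cells in cold matrigel/serum-free RPMI 1:1. Once palpable, 10 mg/kg IP M–F vs vehicle; volume (length × width2)[…]; BE(2)C and ES2 monitored alternate days; endpoint 2000 mm3; % change in volume, t-test.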
# [15] = biological target: T1, Vitamin D3 receptor (Homo sapiens); assay: Antagonist activity at VDR in human BE2C cells assessed as reduction in cyclin-D expression at 1 uM incubated for 24 hrs by western blot analysis relative to control; type: cell-based; conditions: filed as antagonist
# How it was run: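 BE(2)-C cells given 1 μM for 24 h; immunoblot with β-actin or α-tubulin loading control; normalized densitometry.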
# OVCAR-8 = assay: Cytotoxicity against human OVCAR-8 cells assessed as reduction in cell viability incubated for 24 hrs by MTS assay; type: functional, cell-based; conditions: dose 0.25-1.25 µM, DDE = dose-dependent effect; how it was run: as §6
compound,measurement,setting,value
CC(C)CCC[C@@H](C)[C@H]1CC[C@@H]2[C@]1(C)CCC1[C@]23C=C[C@]2(C[C@@H](OC(=O)CBr)CC[C@]12C)n1c(=O)n(C)c(=O)n13 (stereo partly specified),Activity,SH-SY5Y,Dde
same,Activity,SK-N-AS,Dde
same,Activity,[1],Non-Toxic
same,Activity,Tumor cell line [2],Dde
same,Activity,[3],Non-Toxic
same,Activity,[4],20.8 µM
same,Activity,BE(2)-C [5],Dde
same,Activity,D283 Med [6],Active
same,Activity,[7],Non-Toxic
same,Activity,HEK-293T,Non-Toxic
same,Activity,Mus musculus [8],Active
same,Activity,SK-OV-3,Dde
same,Activity,Mus musculus [9],Active
same,Activity,D283 Med [10],Active
same,fold change (FC),[11],0.82
same,Activity,Tumor cell line [12],Active
same,Activity,IGROV-1,Dde
same,fold change (FC),[13],0.83
same,Activity,BE(2)-C [14],Active
same,fold change (FC),[15],0.8
same,Activity,OVCAR-8,Dde
